High-throughput results deposited in PubChem BioAssay by several laboratories.
Sampled rows, rich in hits. Any-hit rate of the full collection: about 2.1%.
UCH37 inh: inhibitors of human deubiquitinating enzyme UCH37; Q9Y5K5; purified proteasome/UCH37, Ub-AMC cleavage fluorescence; inhibition, % (concentration not given with the values); 0.33% of 330,000 active; AID 588478;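 active = mean inhibition over replicate wells above about 20%, limit read from the data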
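Material: human UCH37 enzyme supplied as purified proteasome complex / Amount: 0.15 nM proteasome as dispensed / Buffer or medium: pH 7.4 Tris-HCl (50 mM) with ovalbumin, ATP-MgCl2, DTT / Times: preincubation 30 min, reaction 25 min, room temperature / Technique: AMC fluorescence from Ub-AMC cleavage, excitation 355 nm, emission 460 nm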
HKDC1 inh: HKDC1 (human) hexokinase inhibition; inhibition, % at 20 µM; recombinant HKDC1, G6PDH/diaphorase resazurin coupled fluorescence; 0.16% of 340,000 active; AID 493160; Q2TB90;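 active = inhibition above about 35% when tested at 20 µM, limit read from the data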
Target sequence (Q2TB90 whole entry, looked up): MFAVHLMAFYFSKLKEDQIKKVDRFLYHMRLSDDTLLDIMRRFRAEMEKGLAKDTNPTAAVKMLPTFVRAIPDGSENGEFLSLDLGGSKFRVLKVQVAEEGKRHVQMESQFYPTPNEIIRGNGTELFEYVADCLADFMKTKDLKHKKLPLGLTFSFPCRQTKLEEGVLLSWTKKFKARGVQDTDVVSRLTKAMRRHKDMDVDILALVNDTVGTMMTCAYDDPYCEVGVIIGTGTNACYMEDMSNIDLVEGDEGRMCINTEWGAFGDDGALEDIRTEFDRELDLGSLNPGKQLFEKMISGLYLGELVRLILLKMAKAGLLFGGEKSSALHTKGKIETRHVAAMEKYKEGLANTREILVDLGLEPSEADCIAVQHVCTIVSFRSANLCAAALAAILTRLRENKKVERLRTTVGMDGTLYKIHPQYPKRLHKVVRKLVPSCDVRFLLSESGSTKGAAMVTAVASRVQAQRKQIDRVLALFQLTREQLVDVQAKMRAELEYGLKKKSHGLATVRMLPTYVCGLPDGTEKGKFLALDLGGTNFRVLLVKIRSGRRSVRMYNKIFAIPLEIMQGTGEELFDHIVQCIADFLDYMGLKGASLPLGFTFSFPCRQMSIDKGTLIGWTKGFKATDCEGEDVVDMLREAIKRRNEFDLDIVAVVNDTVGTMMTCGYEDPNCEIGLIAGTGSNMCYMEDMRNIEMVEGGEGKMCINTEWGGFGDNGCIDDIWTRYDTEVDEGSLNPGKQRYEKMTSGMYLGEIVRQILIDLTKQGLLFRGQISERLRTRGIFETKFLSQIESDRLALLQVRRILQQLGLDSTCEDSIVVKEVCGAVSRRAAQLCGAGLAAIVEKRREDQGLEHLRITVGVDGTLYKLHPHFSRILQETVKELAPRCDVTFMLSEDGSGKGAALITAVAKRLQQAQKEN
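test system = in-house recombinant HK5 (HKDC1) enzyme | amount = HKDC1 at 5 µg/mL | control set = DMSO-enzyme wells negative, buffer-substituted wells positive | compound = one dose of 20 µM, 1% DMSO | schedule = reaction time 90 min, room temperature, protected from light | technique = resorufin fluorescence at 613 nm | reagent = glucose with 1 mM ATP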
aDG glyco act: increases alpha dystroglycan glycosylation; AID 624168; Pro5-aDG cells, alpha-DG glycosylation AlphaScreen (IIH6); 0% Pro5, 100% B10-LARGE cell signal; activation, % at 10 µM; 0.22% of 360,000 active;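 active = activation of at least 8% versus controls, or a plate z-score of at least 8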;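 also: Pro5 are CHO cells carrying HIG-tagged alpha-DG that lacks glycosylation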
B2AR ag: agonists of human beta-2 adrenergic receptor inducing internalization | Am2.2-beta2AR cells, FAP receptor internalization, flow cytometry | P07550 | 0.43% of 340,000 active | response, % (test concentration not listed);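 active = response above a set limit, near 3 SD of response in nonfluorescent compounds, cut at about 42% in these data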
PfGluPho inh: PfG6PD (Plasmodium falciparum) enzyme inhibition | 0.78% of 350,000 active | inhibition, % at 20 µM | PfGluPho enzyme, NADPH resazurin-diaphorase fluorescence | AID 504690;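 active = inhibition reaching at least a set limit at 20 µM in the primary screen, cut at about 59% in these data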
Cardio protect: modulators protecting cardiomyocytes from myocardial damage; H9c2 cardiomyocytes, H2O2 injury protection, ATPLite, 2 h; protection from H2O2 cell death, % at 20 µM; 0.63% of 360,000 active; AID 588492;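 active = compounds giving at least 50% protection of heart cells from peroxide-induced death in the single-dose screen, raw or plate-pattern-corrected value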
Beta2AR ag CP1: activates human beta-2 adrenergic receptor. percent response (surface receptor), % at 10 µM. Am2.2-beta2AR cells, FAP surface receptor, flow cytometry; hits give low values. shares compounds with B2AR ag. 25% of 1,100 active;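 active = surface receptor percent response at or below 58%, roughly 3 SD from nonfluorescent compounds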
FAP fluor counter: flagged in Am2.2 fluorescence counterscreen for beta-2AR agonists. shares compounds with B2AR ag. AID 588765. calls only at 10 µM. 1,100 tested, under 10 active. Am2.2 cells, FAP fluorogen flow cytometry; hits give low values;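 active = percent response below a set limit in fluorescence channel 1 and below 50% in channel 8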
A number is an active result; – = inactive; · = no result shown; + = active, no number.

SMILES	UCH37 inh	HKDC1 inh	aDG glyco act	B2AR ag	PfGluPho inh	Cardio protect	Beta2AR ag CP1	FAP fluor counter
Cn1ncc2c(ON=C(N)c3ccc(C(C)(C)C)cc3)ncnc21	–	·	·	·	·	·	·	·
Cc1ccc(CNC(=O)CCCc2c[nH]c3ccccc23)cc1	–	–	–	52	–	–	–	–
O=C(NN=Cc1cccs1)c1cccc(S(=O)(=O)Nc2ccc(Cl)cc2)c1	–	·	·	·	·	·	·	·
COc1ccc(-n2c(Cc3cc(=O)[nH]c(=O)[nH]3)nnc2SCC(=O)NC2CCCC2)cc1	–	–	–	52	–	–	–	–
O=C(Cc1ccc(Cl)cc1)NN=Cc1ccccc1	–	·	·	·	·	·	·	·
Cc1ccc(OCc2cc(C(=O)NCc3cnn(-c4cccc(F)c4)c3)no2)cn1	–	–	–	97	–	–	16	–
COc1ccccc1CNCC(O)Cn1c2ccccc2c2ccccc21 (stereo not drawn)	–	–	–	55	–	–	–	–
CCOc1ccc(C=NOCC(=O)NCc2cccs2)cc1	–	·	·	·	·	·	·	·
Cc1cc(N2CCN(C(=O)c3ccco3)CC2)n2nc(-c3cccc(Cl)c3)cc2n1	–	–	–	42	–	–	–	–
O=C(Nc1ccccc1)ON=Cc1ccccc1Cl	–	·	·	·	·	·	·	·
CCOc1ccc(NC(=O)CNC(=O)c2nn(-c3ccc(OC)c(OC)c3)c(=O)c3ccccc23)cc1	–	–	–	54	–	–	–	–
Cc1cc(S(=O)(=O)N2CCOCC2)ccc1OCC(=O)Nc1ccccc1C(F)(F)F	–	–	–	–	–	–	–	–
CC(=O)Nc1ccc2c(c1)C(N1CC3CCC(CC3)C1)c1ccccc1-2 (stereo not drawn)	–	–	–	43	–	–	–	–
CC(C)(C)C(=O)Nc1ccccc1N1CCN(c2ccc(F)cc2)CC1	–	–	–	67	–	–	–	–
CCOc1ccccc1N=NC1C(=O)N(C(N)=S)N=C1C (stereo not drawn)	–	–	–	–	–	–	–	–
CC(=NN(Cc1ccccc1)c1ccccc1)c1cccnc1	–	·	·	·	·	·	·	·
C=CCNc1ncnc2c1cnn2-c1cccc(C)c1	–	–	–	–	–	–	·	·
O=C1C2CCCCN2C(=O)N1CCCCN1CCN(c2cccc(C(F)(F)F)c2)CC1 (stereo not drawn)	·	–	–	59	–	–	–	–
CN(C)CCCNC(=O)c1ccc(C=NO)nc1	–	·	·	·	·	·	·	·
Cc1cc(N2CCN(C)CC2)ccc1NC(=O)c1c2c(nc3ccccc13)CCN(Cc1ccccc1)C2	–	–	–	51	–	–	11	+
CN1CCN(C(=S)c2ccc(N(C)C)cc2)CC1	–	–	–	–	–	–	·	·
O=Cc1cc2ccccc2nc1SCc1ccc(Cl)c(Cl)c1	–	–	–	–	–	–	·	·
O=C(NN=Cc1cc(Br)cs1)c1ccc2c(c1)OCCO2	–	·	·	·	·	·	·	·
Cc1ccc(OCc2cc(C(=O)NCc3ccc(OC(F)(F)F)cc3)no2)cn1	–	–	–	52	–	–	40	–
O=C(NC1CC1)c1sc2cc([N+](=O)[O-])ccc2c1Cl	–	–	–	–	–	–	·	·
SMILES	UCH37 inh	HKDC1 inh	aDG glyco act	B2AR ag	PfGluPho inh	Cardio protect	Beta2AR ag CP1	FAP fluor counter
COc1ccc(OCC(=O)NN=C/C=C/c2ccccc2)cc1	–	·	·	·	·	·	·	·
Cc1ccc(NC(=O)CSC(C)c2nc3ccccc3c(=O)[nH]2)cc1 (stereo not drawn)	–	–	–	–	–	–	·	·
Cc1cc(S(=O)(=O)N2CCOCC2)ccc1OCC(=O)Nc1ccc(F)cc1F	–	–	–	–	–	–	–	–
O=C(CNC(=O)c1ccc2c(c1)OCO2)NN=Cc1cccc([N+](=O)[O-])c1	–	·	·	·	·	·	·	·
NC(=O)CC(NC(=O)c1ccccc1)c1ccc(N2CCN(c3ccccn3)CC2)c([N+](=O)[O-])c1 (stereo not drawn)	–	–	–	–	–	–	–	–
COc1ccccc1C=NNC(=O)CN(C1=NS(=O)(=O)c2ccccc21)c1ccccc1	–	·	·	·	·	·	·	·
N#Cc1ccc(C(=O)Nc2cc(S(=O)(=O)Nc3ccc(Cl)cc3)ccc2N2CCCCC2)cc1	–	–	–	44	–	–	–	–
CCOc1cc(CNCCc2ccc(S(N)(=O)=O)cc2)ccc1OCc1ccccc1	–	–	5.7	–	–	–	–	–
Clc1ccccc1OCCn1cnc2ccccc21	–	–	–	–	–	–	·	·
CN(CC(=O)Nc1ccc(Cl)c(Cl)c1)C(=O)C1CCCC1	–	–	–	–	–	–	·	·
COc1ccc(S(=O)(=O)N=C2C=C(C)C(=O)C(C)=C2)cc1	–	–	–	–	–	–	·	·
CN(CC(=O)N1CCN(c2ccccn2)CC1)S(=O)(=O)c1ccc(Cl)cc1	–	–	–	110	–	–	33	–
COc1ccc(C=NNc2nc(C)cc(=O)[nH]2)cc1OC	–	·	·	·	·	·	·	·
Cc1onc(-c2ccccc2)c1-c1csc(NN=Cc2ccccc2)n1	–	·	·	·	·	·	·	·
CCn1cc(C(=O)O)c(=O)c2cc(F)c(N3CCN(S(=O)(=O)c4ccc(NC(C)=O)cc4)CC3)cc21	–	–	–	56	–	–	–	–
Cc1nc(C(F)(F)F)c(C(=O)NN=C(N)c2cccnc2)s1	–	·	·	·	·	·	·	·
O=C1c2ccccc2C(=O)c2c1cccc2N1CCCC1	–	–	–	–	–	–	·	·
CN(C)C=Nc1cc(=O)n(Cc2ccccc2)c(=O)n1C	–	·	·	·	·	·	·	·
COc1cc(C=Nn2nnnc2N)ccc1OCC#N	–	·	·	·	·	·	·	·
CCCc1cc(Nc2cccc(OCC)c2)n2ncnc2n1	–	–	–	49	–	–	–	–
O=C(COc1ccc(F)cc1)N(Cc1cccc(Br)c1)C1CCS(=O)(=O)C1 (stereo not drawn)	–	–	–	53	–	–	–	–
CC(C)(C=NNC(=O)CSCc1ccc(Cl)cc1)CCC#N	–	·	·	·	·	·	·	·
CC(=NNC(=O)CNC(=O)C(c1ccccc1)c1ccccc1)c1ccc(C(C)(C)C)cc1	–	·	·	·	·	·	·	·
